Here are results for ten compounds from ChEMBL document CHEMBL4118263, “Synthesis, structure-activity relationship and molecular docking studies of 3-O-flavonol glycosides as cholinesterase inhibitors” (Bioorg Med Chem, 2018).

Assay [1] addresses Cholinesterase (Equus caballus, UniProt P81908). The assay can be described thus: Inhibition of horse serum BChE using butyrylthiocholine iodide as substrate pretreated for 10 mins followed by substrate addition measured after 20 mins by Ellman's method. In outline:
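Horse serum BChE was preincubated 10 min with test sample (20, 40, 60, 80, 100 μM). Butyrylthiocholine chloride (0.2 mM) was then added with DTNB (0.5 mM) in phosphate buffer pH 8 and incubated 20 min at 37 °C. Run in triplicate; IC50 by simple linear regression.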
A general note: DTNB colorimetry detects thiols as they appear.

For assay [2], the target named is Acetylcholinesterase (Electrophorus electricus, UniProt O42275). As to the kind of experiment: Inhibition of electric eel AChE using acetylthiocholine iodide as substrate pretreated for 10 mins followed by substrate addition measured after 20 mins by Ellman's method.
Sequence of Acetylcholinesterase (O42275 whole entry): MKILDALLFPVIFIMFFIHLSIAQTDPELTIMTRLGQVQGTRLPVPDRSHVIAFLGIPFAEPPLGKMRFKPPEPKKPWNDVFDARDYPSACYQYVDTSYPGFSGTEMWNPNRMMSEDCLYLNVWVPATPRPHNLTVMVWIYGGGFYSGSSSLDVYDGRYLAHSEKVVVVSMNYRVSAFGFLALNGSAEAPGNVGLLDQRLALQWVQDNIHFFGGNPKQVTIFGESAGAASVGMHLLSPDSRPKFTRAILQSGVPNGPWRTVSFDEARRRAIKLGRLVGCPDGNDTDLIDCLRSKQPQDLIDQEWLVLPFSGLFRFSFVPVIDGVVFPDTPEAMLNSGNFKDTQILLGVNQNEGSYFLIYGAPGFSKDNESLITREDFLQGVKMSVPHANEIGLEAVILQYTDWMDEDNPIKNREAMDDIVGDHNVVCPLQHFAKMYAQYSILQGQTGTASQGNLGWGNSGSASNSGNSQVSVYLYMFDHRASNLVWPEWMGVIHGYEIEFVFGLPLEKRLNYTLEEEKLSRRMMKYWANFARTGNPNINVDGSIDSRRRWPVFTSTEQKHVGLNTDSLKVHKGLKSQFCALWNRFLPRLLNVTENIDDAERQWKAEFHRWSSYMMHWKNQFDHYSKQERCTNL

Sequence of Cholinesterase (P81908 whole entry): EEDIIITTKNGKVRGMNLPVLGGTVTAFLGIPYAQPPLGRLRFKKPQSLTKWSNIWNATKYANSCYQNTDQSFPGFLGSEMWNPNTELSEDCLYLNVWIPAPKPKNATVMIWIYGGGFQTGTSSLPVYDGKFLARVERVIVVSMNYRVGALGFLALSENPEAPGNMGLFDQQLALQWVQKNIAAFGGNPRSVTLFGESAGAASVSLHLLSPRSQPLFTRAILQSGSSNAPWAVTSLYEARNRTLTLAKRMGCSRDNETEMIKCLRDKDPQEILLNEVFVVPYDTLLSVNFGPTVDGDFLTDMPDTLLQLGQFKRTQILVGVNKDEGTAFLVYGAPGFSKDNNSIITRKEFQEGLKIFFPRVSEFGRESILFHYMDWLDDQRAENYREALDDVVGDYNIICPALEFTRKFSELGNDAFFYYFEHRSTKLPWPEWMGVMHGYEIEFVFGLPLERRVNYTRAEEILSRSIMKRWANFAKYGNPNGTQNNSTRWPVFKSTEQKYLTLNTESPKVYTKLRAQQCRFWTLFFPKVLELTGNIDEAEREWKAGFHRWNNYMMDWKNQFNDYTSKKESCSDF

For orientation: IC50 means the concentration at which inhibition is half-maximal. As to `CC(=O)OC[C@H]1O[C@@H](Oc2c(-c3cccc4ccccc34)oc3ccccc3c2=O)[C@H](OC(C)=O)[C@@H](OC(C)=O)[C@@H]1OC(C)=O`, the results for the half-maximal inhibitory concentration (IC50) in assay [1] and in assay [2] were 18.7 µM and 36.4 µM, respectively.
On the same counts, the results for `CC(=O)OC[C@H]1O[C@@H](Oc2c(-c3ccc(Br)cc3)oc3cc(C)ccc3c2=O)[C@H](OC(C)=O)[C@@H](OC(C)=O)[C@@H]1OC(C)=O` are 30.6 µM and 22.4 µM.
For the compound `CC(=O)OC[C@H]1O[C@@H](Oc2c(-c3ccccc3)oc3ccccc3c2=O)[C@H](OC(C)=O)[C@@H](OC(C)=O)[C@@H]1OC(C)=O`, the IC50 in assay [1] was 45.9 µM; in assay [2], 103 µM.
On the same counts, the results for `CC(=O)OC[C@H]1O[C@@H](Oc2c(-c3ccc(CC(C)C)cc3)oc3ccccc3c2=O)[C@H](OC(C)=O)[C@@H](OC(C)=O)[C@@H]1OC(C)=O` are 5.42 µM and 2.05 µM.
On the same counts, the results for `CC(=O)OC[C@H]1O[C@@H](Oc2c(-c3cccs3)oc3ccccc3c2=O)[C@H](OC(C)=O)[C@@H](OC(C)=O)[C@@H]1OC(C)=O` are 25.5 µM and 18.5 µM.
The like results for `COc1ccc(-c2oc3ccccc3c(=O)c2O[C@@H]2O[C@H](COC(C)=O)[C@@H](OC(C)=O)[C@H](OC(C)=O)[C@H]2OC(C)=O)cc1` were, in that order, 26 µM and 20.7 µM.
In the case of `CC(=O)OC[C@H]1O[C@@H](Oc2c(-c3ccc(F)cc3)oc3ccccc3c2=O)[C@H](OC(C)=O)[C@@H](OC(C)=O)[C@@H]1OC(C)=O`, the IC50 in assay [1] amounted to 49.8 µM; in assay [2], 29.2 µM.
Consider `CC(=O)OC[C@H]1O[C@@H](Oc2c(-c3ccccc3C(=O)O)oc3ccccc3c2=O)[C@H](OC(C)=O)[C@@H](OC(C)=O)[C@@H]1OC(C)=O`, for which the values for the half-maximal inhibitory concentration (IC50) in assay [1] and in assay [2] were 48.4 µM and 34 µM, respectively.
The like results for `CC(=O)Nc1ccc(-c2oc3ccccc3c(=O)c2O[C@@H]2O[C@H](COC(C)=O)[C@@H](OC(C)=O)[C@H](OC(C)=O)[C@H]2OC(C)=O)cc1` were, in that order, 39.7 µM and 38.7 µM.
On the same counts, the results for `CC(=O)OC[C@H]1O[C@@H](Oc2c(-c3ccc(Br)cc3)oc3ccccc3c2=O)[C@H](OC(C)=O)[C@@H](OC(C)=O)[C@@H]1OC(C)=O` are 3.12 µM and 10.2 µM.
